System: HEK-293T
Experiment: Multiplex assay against HEK293T;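 on Population Tubulin-Different-Phenotype (%): share of the cells with healthy nuclei that show this phenotype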
Assay type: toxicity, cell-based
Conditions: human
Summary of the method: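 Cells stained live at seeding with Hoechst33342, BioTracker Green Microtubule Cytoskeleton Dye, MitoTracker Red and Annexin V Alexa Fluor 680 were imaged on a CQ1 microscope at 37°C and 5% CO2 after compound addition. Their classification by CellPathfinder machine-learning gating ran from Hoechst high-intensity objects versus normal cells, to healthy, pyknosed or fragmented nuclei among normal cells, to mitotic or apoptotic among pyknosed cells. Tubulin, mitochondrial-mass and membrane-permeability phenotypes are per cents of healthy-nucleus cells.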

[1] = 12 h, 1 µM, compound concentration 1 uM, replicate 1
[2] = 12 h, 1 µM, compound concentration 1 uM, replicate 2
[3] = 12 h, 10 µM, compound concentration 10 uM, replicate 1
[4] = 12 h, 10 µM, compound concentration 10 uM, replicate 2
[5] = 24 h, 1 µM, compound concentration 1 uM, replicate 1
[6] = 24 h, 1 µM, compound concentration 1 uM, replicate 2
[7] = 24 h, 10 µM, compound concentration 10 uM, replicate 1
[8] = 24 h, 10 µM, compound concentration 10 uM, replicate 2
[9] = 48 h, 1 µM, compound concentration 1 uM, replicate 1
[10] = 48 h, 1 µM, compound concentration 1 uM, replicate 2
[11] = 48 h, 10 µM, compound concentration 10 uM, replicate 1
[12] = 48 h, 10 µM, compound concentration 10 uM, replicate 2

In the case of `Cc1cn(-c2cc(NC(=O)c3ccc(C)c(Nc4nccc(-c5cccnc5)n4)c3)cc(C(F)(F)F)c2)cn1` [NILOTINIB], the “Population Apoptotic (%)” value [1] was 65%, the “Population Fragmented Nuclei (%)” value [1] was 10% and the “Population Hoechst High Intensity Objects (%)” value [1] was 17%. The “Population Membrane Permeable-Phenotype (%)” value [1] was 2%, the “Population Mitochondria Different-Phenotype (%)” value [1] was 92% and the “Population Mitotic Cells (%)” value [1] was 34%. The “Population Normal (%)” value [1] was 82%, the “Population Pyknosed Nuclei (%)” value [1] was 51% and the “Population Tubulin-Different-Phenotype (%)” value [1] was 98%. For the same molecule, the “Total Cell Count” value [1] was 215, the “Population Apoptotic (%)” value [2] was 21% and the “Population Fragmented Nuclei (%)” value [2] was 7%. For the same molecule, the “Population Healthy Nuclei (%)” value [2] was 37%, the “Population Hoechst High Intensity Objects (%)” value [2] was 6% and the “Population Membrane Permeable-Phenotype (%)” value [2] was 10%. The “Population Mitochondria Different-Phenotype (%)” value [2] was 10%, the “Population Mitotic Cells (%)” value [2] was 78% and the “Population Normal (%)” value [2] was 93%. For the same molecule, the “Population Pyknosed Nuclei (%)” value [2] was 55%, the “Population Tubulin-Different-Phenotype (%)” value [2] was 15% and the “Total Cell Count” value [2] was 164. For the same molecule, the “Population Apoptotic (%)” value [3] was 91%, the “Population Fragmented Nuclei (%)” value [3] was 54% and the “Population Healthy Nuclei (%)” value [3] was 12%. For the same molecule, the “Population Hoechst High Intensity Objects (%)” value [3] was 48%, the “Population Membrane Permeable-Phenotype (%)” value [3] was 6% and the “Population Mitochondria Different-Phenotype (%)” value [3] was 61%. The “Population Mitotic Cells (%)” value [3] was 8%, the “Population Normal (%)” value [3] was 51% and the “Population Pyknosed Nuclei (%)” value [3] was 32%. For the same molecule, the “Population Tubulin-Different-Phenotype (%)” value [3] was 59%, the “Total Cell Count” value [3] was 738 and the “Population Apoptotic (%)” value [4] was 38%. For the same molecule, the “Population Fragmented Nuclei (%)” value [4] was 9%, the “Population Healthy Nuclei (%)” value [4] was 32% and the “Population Hoechst High Intensity Objects (%)” value [4] was 3%. The “Population Membrane Permeable-Phenotype (%)” value [4] was 3%, the “Population Mitochondria Different-Phenotype (%)” value [4] was 71% and the “Population Mitotic Cells (%)” value [4] was 62%. For the same molecule, the “Population Normal (%)” value [4] was 96%, the “Population Pyknosed Nuclei (%)” value [4] was 57% and the “Population Tubulin-Different-Phenotype (%)” value [4] was 80%. For the same molecule, the “Total Cell Count” value [4] was 179, the “Population Apoptotic (%)” value [5] was 69% and the “Population Fragmented Nuclei (%)” value [5] was 14%. For the same molecule, the “Population Healthy Nuclei (%)” value [5] was 39%, the “Population Hoechst High Intensity Objects (%)” value [5] was 15% and the “Population Membrane Permeable-Phenotype (%)” value [5] was 1%. For the same molecule, the “Population Mitochondria Different-Phenotype (%)” value [5] was 98%, the “Population Mitotic Cells (%)” value [5] was 30% and the “Population Normal (%)” value [5] was 84%. The “Population Pyknosed Nuclei (%)” value [5] was 46%, the “Population Tubulin-Different-Phenotype (%)” value [5] was 94% and the “Total Cell Count” value [5] was 213. For the same molecule, the “Population Apoptotic (%)” value [6] was 18%, the “Population Fragmented Nuclei (%)” value [6] was 7% and the “Population Healthy Nuclei (%)” value [6] was 56%. The “Population Hoechst High Intensity Objects (%)” value [6] was 4%, the “Population Membrane Permeable-Phenotype (%)” value [6] was 8% and the “Population Mitochondria Different-Phenotype (%)” value [6] was 23%. The “Population Mitotic Cells (%)” value [6] was 81%, the “Population Normal (%)” value [6] was 95% and the “Population Pyknosed Nuclei (%)” value [6] was 35%. For the same molecule, the “Population Tubulin-Different-Phenotype (%)” value [6] was 38%, the “Total Cell Count” value [6] was 212 and the “Population Apoptotic (%)” value [7] was 87%. The “Population Fragmented Nuclei (%)” value [7] was 64%, the “Population Healthy Nuclei (%)” value [7] was 11% and the “Population Hoechst High Intensity Objects (%)” value [7] was 50%. For the same molecule, the “Population Membrane Permeable-Phenotype (%)” value [7] was 1%, the “Population Mitochondria Different-Phenotype (%)” value [7] was 50% and the “Population Mitotic Cells (%)” value [7] was 12%. The “Population Normal (%)” value [7] was 49%, the “Population Pyknosed Nuclei (%)” value [7] was 24% and the “Population Tubulin-Different-Phenotype (%)” value [7] was 51%. The “Total Cell Count” value [7] was 958, the “Population Apoptotic (%)” value [8] was 41% and the “Population Fragmented Nuclei (%)” value [8] was 5%. For the same molecule, the “Population Healthy Nuclei (%)” value [8] was 57%, the “Population Hoechst High Intensity Objects (%)” value [8] was 2% and the “Population Membrane Permeable-Phenotype (%)” value [8] was 5%. The “Population Mitochondria Different-Phenotype (%)” value [8] was 68%, the “Population Mitotic Cells (%)” value [8] was 58% and the “Population Normal (%)” value [8] was 97%. For the same molecule, the “Population Pyknosed Nuclei (%)” value [8] was 36%, the “Population Tubulin-Different-Phenotype (%)” value [8] was 85% and the “Total Cell Count” value [8] was 209. The “Population Apoptotic (%)” value [9] was 64%, the “Population Fragmented Nuclei (%)” value [9] was 17% and the “Population Healthy Nuclei (%)” value [9] was 31%. For the same molecule, the “Population Hoechst High Intensity Objects (%)” value [9] was 19%, the “Population Membrane Permeable-Phenotype (%)” value [9] was 1% and the “Population Mitochondria Different-Phenotype (%)” value [9] was 88%. For the same molecule, the “Population Mitotic Cells (%)” value [9] was 36%, the “Population Normal (%)” value [9] was 80% and the “Population Pyknosed Nuclei (%)” value [9] was 50%. The “Population Tubulin-Different-Phenotype (%)” value [9] was 85%, the “Total Cell Count” value [9] was 244 and the “Population Apoptotic (%)” value [10] was 16%. The “Population Fragmented Nuclei (%)” value [10] was 4%, the “Population Healthy Nuclei (%)” value [10] was 80% and the “Population Hoechst High Intensity Objects (%)” value [10] was 3%. The “Population Membrane Permeable-Phenotype (%)” value [10] was 9%, the “Population Mitochondria Different-Phenotype (%)” value [10] was 9% and the “Population Mitotic Cells (%)” value [10] was 83%. The “Population Normal (%)” value [10] was 96%, the “Population Pyknosed Nuclei (%)” value [10] was 14% and the “Population Tubulin-Different-Phenotype (%)” value [10] was 38%. For the same molecule, the “Total Cell Count” value [10] was 337, the “Population Apoptotic (%)” value [11] was 84% and the “Population Fragmented Nuclei (%)” value [11] was 64%. For the same molecule, the “Population Healthy Nuclei (%)” value [11] was 14%, the “Population Hoechst High Intensity Objects (%)” value [11] was 52% and the “Population Membrane Permeable-Phenotype (%)” value [11] was 0%. For the same molecule, the “Population Mitochondria Different-Phenotype (%)” value [11] was 34%, the “Population Mitotic Cells (%)” value [11] was 15% and the “Population Normal (%)” value [11] was 47%. For the same molecule, the “Population Pyknosed Nuclei (%)” value [11] was 20%, the “Population Tubulin-Different-Phenotype (%)” value [11] was 32% and the “Total Cell Count” value [11] was 1138. The “Population Apoptotic (%)” value [12] was 41%, the “Population Fragmented Nuclei (%)” value [12] was 7% and the “Population Healthy Nuclei (%)” value [12] was 69%. The “Population Hoechst High Intensity Objects (%)” value [12] was 1%, the “Population Membrane Permeable-Phenotype (%)” value [12] was 1% and the “Population Mitochondria Different-Phenotype (%)” value [12] was 61%. The “Population Mitotic Cells (%)” value [12] was 58%, the “Population Normal (%)” value [12] was 98% and the “Population Pyknosed Nuclei (%)” value [12] was 23%. The “Population Tubulin-Different-Phenotype (%)” value [12] was 84% and the “Total Cell Count” value [12] was 290.

Source: ChEMBL document CHEMBL4689842, “EUbOPEN Chemogenomics Library wave 1” (2021)
